Assay outcomes deposited in PubChem by several laboratories.
697 NFkB inh – lowers PMA/ionomycin-induced NF-kB signal in 697 B cells | 330,000 tested, 0.33% active | 697 B-cell NF-kB luciferase reporter, 16 h | inhibition, % at 4 µM | AID 435022; in the data active = inhibition above about 35%
CHOP inh – blocks CHOP induction under ER stress; CHO-K1 CHOP-promoter luciferase, tunicamycin-induced, 15-18 h; inhibition, % at 10 µM; AID 2732; 220,000 tested, 3.8% active;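 active = compounds that reduced the stress-induced luciferase reporter signal by more than about 70% of percent inhibition, limit read from the data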;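 also: 0% = tunicamycin plus vehicle and 100% = wells without tunicamycin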
UPR CHOP act – activators of apoptotic arm of unfolded protein response (CHOP) | CHO-CHOP luciferase reporter, UPR activation, luminescence; percent of tunicamycin response over DMSO baseline | activation, % at 10 µM | 330,000 tested, 0.34% active | AID 449763;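 active = at 10 µM dose, activation of 40% or more, normalized to positive control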;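 also: 100% = tunicamycin at 10 µg/mL and 0% = DMSO alone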
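Test system: CHO CHOP reporter cells. Input: 500 CHO-CHOP cells per well. Medium: F12 with 10% FBS. Technique: luciferase luminescence. Measure: percent activation relative to tunicamycin control. Dosing: 10 µM compound, 0.5% DMSO. Timing: 16-18 h cell attachment, then 6 h compound exposure, 37 °C.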
XBP1 UPR activ – activators of adaptive arm of unfolded protein response (XBP1) | 330,000 tested, 0.33% active | activation, % at 20 µM | CHO-XBP1 luciferase reporter, IRE1-XBP1 UPR activation, luminescence; percent of tunicamycin response, DMSO as zero;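 active = versus positive control, 20 µM dose yields 30% or more activation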;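 also: 100% = tunicamycin at 10 µg/mL and 0% = DMSO only wells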
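Signal: luciferase luminescence; Assay system: CHO-XBP1 luciferase reporter cells; Amount: one thousand reporter cells per well; Dosing: 20 µM single concentration, DMSO 1%; Benchmarks: high control tunicamycin 10 µg/mL final, low control DMSO vehicle only; Schedule: 6 h compound exposure at 37 °C, 5% CO2; Evaluation: percent activation relative to tunicamycin reference.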
Jurkat NFkB inh – inhibitors of the PMA/ionomycin-induced NF-kB reporter in Jurkat cells; 330,000 tested, 0.53% active; PMA/ionomycin-induced NF-kB luciferase reporter, luminescence; inhibition, % at 4 µM; in the data active = inhibition above about 50%
697 NFkB conf – inhibitors of the PMA/ionomycin-induced NF-kB reporter in 697 B cells, retest. 697 B-cell NF-kB luciferase, 16 h. 2,000 tested, 35% active. inhibition, % at 4 µM. shares compounds with 697 NFkB inh; in the data active = inhibition mostly above about 28%, no sharp cut-off; inactive = mostly below about 22%
* = called active by the depositor; i = inactive; x = not tested or not shown. This excerpt belongs to a sample that is enriched for hits.

SMILES	697 NFkB inh	CHOP inh	UPR CHOP act	XBP1 UPR activ	Jurkat NFkB inh	697 NFkB conf
Cc1cc(=O)[nH]c(N/N=C/c2c[nH]c3ccccc23)n1	36*	7	1	1	4	7
O=[N+]([O-])c1ccccc1NCCNS(=O)(=O)c1ccc(Cl)cc1	-8	29	0	-2	6	x
Nc1ccc(-c2cc3ccccc3oc2=O)cc1	61*	x	-7	-9	-23	48*
NNC(=O)c1ccc(COc2ccc3c(c2)CCC3)cc1	-63	19	0	-3	-62	x
O=C(Nc1ncc([N+](=O)[O-])s1)c1cccc([N+](=O)[O-])c1	-450	66	-2	-11	-72	-444
O=C(Nc1ccc(NS(=O)(=O)c2ccccc2)cc1)c1ccc(Cl)cc1	-33	x	1	3	8	x
Cn1c(=O)n(C)c2cc(NC(=O)CSc3nnc(-c4ccccc4O)n3-c3ccccc3)ccc21	36*	12	-1	-2	7	41*
CCOC(=O)Cc1csc(NC(=O)CSC2=NCCS2)n1	-42	x	-1	-1	0	x
Cc1nc(-c2cccc(NS(=O)(=O)c3ccccc3)c2)cs1	13	10	1	1	-8	x
CN1C(=O)CC(c2ccco2)Sc2ccccc21 (configuration not stated)	39*	1	2	4	-2	29*
Cc1c(Cc2ccccc2)c(=O)oc2c(C)c(OCC(=O)NCC3CCC(C(=O)O)CC3)ccc12 (configuration not stated)	39*	x	-1	-1	-11	27
COc1cc2c(cc1OC)-c1cc(N3CCc4ccccc43)nc(=O)n1CC2	35*	10	1	0	-11	19
COc1ccc(C(=O)NC(=S)NCc2ccco2)cc1Br	-9	x	1	-3	-4	x
CC1(c2nnc(-c3ccc(F)cc3)o2)CC(c2ccc([N+](=O)[O-])cc2)=NO1 (configuration not stated)	15	7	-1	-2	6	x
COc1cc(/C=N/NC(=O)c2ccccc2O)ccc1OC(=O)CC1SC(=O)NC1=O (configuration not stated)	9	18	0	-1	1	x
OC(COC(c1ccccc1)c1ccccc1)CN1CCN(c2ccccn2)CC1 (configuration not stated)	-17	-3	20	1	-10	x
CN(Cc1ccccc1)C(=O)COC(=O)c1cc(=O)c2ccccc2o1	6	x	-2	-2	4	x
CC(C(=O)NC1=NCCS1)N1C(=O)c2ccccc2C1=O (configuration not stated)	10	6	0	-4	5	x
CCOc1ccc(N/C=C/C(=O)c2ccccc2)c([N+](=O)[O-])c1	-328	87*	-7	-3	-111	-326
COC(=O)c1sccc1NC(=O)c1cc(-c2ccc(C)cc2)nc2ccccc12	-3	-24	1	0	17	x
CCC(=O)Nc1sc2c(c1C#N)CCCCC2	-6	6	1	4	-7	x
Cc1ccc2[nH]c(C)c(CCNC(=O)c3c(N)no[n+]3[O-])c2c1	20	13	-1	0	2	x
CSc1nc(-c2ccc(Cl)cc2)nn1S(=O)(=O)c1ccccc1	-41	33	8	8	-27	x
COCCN(Cc1nc(-c2ccc(-c3ccccc3)cc2)oc1C)C(C)C	-322	x	3	-4	-25	-436
COc1ccc(S(=O)(=O)N(C)C)cc1NCC(=O)Nc1cccc(C#N)c1	4	8	-1	0	-6	x
SMILES	697 NFkB inh	CHOP inh	UPR CHOP act	XBP1 UPR activ	Jurkat NFkB inh	697 NFkB conf
COC(=O)c1cccc(NC(=S)NC(C)C)c1	8	-1	-1	2	-2	x
Nc1ccc(C#Cc2ccccc2)cc1	-20	28	3	3	-38	x
N#Cc1cnn2c1nc(N1CCOCC1)c1ccccc12	36*	54	-2	18	-2	18
COc1ccc(C(=O)COC(=O)c2ccc(N(C)C)cc2)cc1	13	4	1	1	-51	x
Cc1ccc(C(=O)Nc2ccc(S(=O)(=O)N3CCCC3)cc2)o1	-19	x	-2	-2	-17	x
CC(=O)Nc1ccc(SCC(=O)c2cc(C)n(Cc3cccs3)c2C)cc1	-235	35	-3	-5	-22	x
CC(=O)Nc1ccc(C(=O)COC(=O)CCc2ccccc2)c(F)c1	5	x	-2	1	4	x
Cc1nnc2ccc(-c3cccc(NS(=O)(=O)c4ccccc4[N+](=O)[O-])c3)nn12	40*	x	-2	0	-9	28
O=C(N/N=C/c1cccc([N+](=O)[O-])c1)c1cc(-c2ccc3c4c(cccc24)CC3)n[nH]1	-44	-1	-1	-2	-24	x
O=C(Cc1c(F)cccc1Cl)Nc1cccc(S(=O)(=O)NC2=NCCCCC2)c1	14	x	-2	-5	7	x
COc1cc(C(=O)O)ccc1OCC(=O)N1CCOCC1	40*	64	-1	-2	1	-7
COc1ccc(Cl)cc1C(=O)Nc1nc2ccccc2[nH]1	-385	x	-6	-14	-77	-439
CC(=O)Nc1ccc2[nH]c(C)c(CC=C(Cl)Cl)c(=O)c2c1	42*	18	0	0	-3	15
Cn1c(SCC(=O)Nc2cc(Cl)cc(Cl)c2)nnc1-c1ccc2nonc2c1	38*	67	2	-4	6	26
Cc1ccc(S(=O)(=O)N2CCN(c3ncnc4sccc34)CC2)cc1C	-9	x	4	-2	25	x
COc1ccc(-n2cnnc2SCC(=O)NC2CCCCC2)cc1	5	x	1	-3	1	x
CCOC(=O)c1c(S(=O)(=O)NC2CCN(C(=O)OCC)CC2)c(C)n(C)c1C	-15	x	3	0	-9	x
COc1ccc(NS(=O)(=O)c2c(C)cc(C)cc2C)cc1	-18	47	3	0	9	x
Cc1ccc(-c2nc(C(=O)NCC3CCCO3)cc3c2[nH]c2ccccc23)cc1 (configuration not stated)	39*	x	5	7	8	36*
Cc1cccnc1NC(=O)Cn1nc(-c2ccccc2)oc1=S	-110	-6	2	7	-97	x
Cc1c(OCc2ccc(C(=O)O)cc2)ccc2c(-c3ccccc3)cc(=O)oc12	37*	13	3	1	5	7
O=C(O)CCC(=O)Nc1ccccc1Oc1ccccc1	4	-4	0	-4	10	x
